Compounds with a hit are over-represented: about 2.9% of the library has one in this group of screens.
Jurkat tox 60K: cytotoxicity toward Jurkat T cells, primary screen, cytotoxicity control, cell-based, Jurkat E6.1, 60K MLSMR library | inhibition, % at 4 µM | 1.2% of 56,000 active | Jurkat E6.1 viability, ATP luminescence, 48 h | AID 463, 2006;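 active = inhibition above the mean inhibition of all tested compounds plus 3 SD, cut at about 28% in these data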
SF-1 act: activators of human SF-1, primary screen, cell-based, CHO-K1, Gal4-SF-1 LBD, luciferase luminescence. 1.9% of 65,000 active. Steroidogenic factor 1 (Homo sapiens), Q13285. CHO-K1 Gal4-SF-1 LBD luciferase reporter; % increase over DMSO SF-1-specific signal. activation, % at 10 µM;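 active = activation above the mean activation of all tested compounds plus 3 SD, cut at about 50% in these data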
Target sequence (Q13285 whole entry, looked up, the tested form may be a part): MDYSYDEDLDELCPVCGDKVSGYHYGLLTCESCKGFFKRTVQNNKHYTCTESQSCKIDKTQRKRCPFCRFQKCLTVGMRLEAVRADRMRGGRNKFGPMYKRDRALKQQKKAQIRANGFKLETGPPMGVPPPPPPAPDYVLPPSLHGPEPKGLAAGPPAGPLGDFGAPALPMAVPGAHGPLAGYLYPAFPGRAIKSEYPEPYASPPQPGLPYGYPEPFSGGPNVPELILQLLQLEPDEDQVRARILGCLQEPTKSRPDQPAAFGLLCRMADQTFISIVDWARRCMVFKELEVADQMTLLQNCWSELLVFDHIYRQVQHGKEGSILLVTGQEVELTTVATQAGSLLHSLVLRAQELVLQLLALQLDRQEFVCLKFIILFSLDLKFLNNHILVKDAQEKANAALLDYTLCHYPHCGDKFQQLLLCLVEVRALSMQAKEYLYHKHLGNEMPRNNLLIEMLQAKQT
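Test system: CHO-K1 cells with Gal4–hSF-1 LBD chimera plus Gal4-driven luciferase; Input: 4,000 cells/well; Compound: 10 µM only; Times: 20 h compound treatment, 37 °C; Measured by: steady-glow luciferase luminescence, read after 15 min reagent incubation; Measure: percent activation versus DMSO; Control set: DMSO and mock-transfected background; Replicates: one test per compound.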
RORa activator: activators of orphan receptor RORA, primary screen, cell-based, luminescence; 1.5% of 65,000 active; activation, % at 10 µM; CHO-K1 Gal4-RORA LBD luciferase reporter; percent increase over mock-subtracted basal signal; Nuclear receptor ROR-alpha (Homo sapiens), P35398;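 active = activation above the mean of all tested compounds plus 3 SD, cut at about 49% in these data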;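 note: 0% = DMSO-treated RORA cells and 100% = added signal equal to DMSO minus mock-transfected cells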
MT1-MMP txn act: MT1-MMP promoter reporter activation – cell-based, luciferase luminescence, primary screen | AID 750, 2007 | activation factor at 10 µM | HT1080 MT1-MMP promoter luciferase reporter, overnight; stronger effect = higher value | 0.16% of 86,000 active;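 active = activation factor of at least 2 for MT1-MMP transcription at 10 µM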
HEK293 NFkB inh: inhibitors of PMA/ionomycin-induced NF-kB reporter, primary screen, antigen receptor NF-kB inhibitor project, cell-based, HEK-293 luciferase reporter, luminescence. HEK-293 NF-kB luciferase reporter. inhibition, % at 3 µM. 0.21% of 62,000 active;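 active = inhibition above the mean of all tested compounds plus 3 SD, cut at about 40% in these data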;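 note: 0% = stimulated DMSO wells and 100% = 10 µM reference inhibitor 5653914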
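Reagent: PMA plus ionomycin mix as NF-kB-activating stimulus. Assay system: NF-kB luciferase reporter HEK-293 cells. Technique: luminescence from luciferase substrate reagent. Incubation: 1 h compound pre-incubation, 16 h PMA/ionomycin at 37 °C. Benchmarks: DMSO only as uninhibited control, 10 µM reference inhibitor as full inhibition. Repeats: tested once.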
The depositor's hits bear a star; nt = no result given.

SMILES	Jurkat tox 60K	SF-1 act	RORa activator	MT1-MMP txn act	HEK293 NFkB inh
CCN(CC)c1ccc(NC(=O)c2ccccc2F)cc1	57.1*	73.8*	70.3*	0.6	-28.3
COc1ccc2[nH]c(=O)c(C(c3nnnn3C3CCCC3)N3CCN(Cc4ccc5c(c4)OCO5)CC3)cc2c1 (stereo not drawn)	nt	nt	nt	1.1	nt
Nc1c(-c2ccccc2)cnn1C1CCS(=O)(=O)C1 (stereo not drawn)	nt	nt	nt	0.9	nt
Cc1c(C(=O)OCc2ccccc2)[nH]c2c1C(=O)CC(c1ccco1)C2 (stereo not drawn)	98.0*	-30.1	-5.7	0.4	38.4
COc1ccc(CCNC(=O)C2CCN(S(C)(=O)=O)CC2)cc1	nt	nt	nt	1.1	nt
CC1CCCC(C)N1C(=O)CSc1nnc(C2CCCCC2)o1 (stereo not drawn)	0.2	12.5	12.6	1.7	13.3
Cc1ccc2nc(NC(=O)C3CCCN(S(=O)(=O)c4cnc[nH]4)C3)sc2c1 (stereo not drawn)	-1.8	25.9	54.0*	1.4	-12.7
CCCCCCSc1nsc(NC(C)=O)n1	4.9	21.3	74.9*	1.3	-23.3
c1ccn2c(SCc3ccc4c(c3)OCCO4)nnc2c1	1.5	39.7	56.6*	1.5	-10.9
CC1CCN(Cc2nc(-c3ccccc3)no2)CC1	2.2	51.2*	19.1	1.5	-18.9
COc1cc(C2=NOC(C(=O)NCc3ccc(F)cc3)C2)cc(OC)c1OC (stereo not drawn)	96.1*	-7.9	-17.7	0.6	29.8
CCCCNC(=O)c1cc(-c2ccc(F)cc2)on1	16.3	46.9	72.5*	1.4	-50.2
CCOC(=O)c1ccc(NC(=O)C2CCN(S(=O)(=O)CC)CC2)cc1	0.1	0.3	-0.2	1.1	7.4
CCN1C(=O)CC(c2ccco2)Sc2ccccc21 (stereo not drawn)	6.6	-10.2	-11.6	1.2	11.0
COc1ccc(NC(=O)CCNS(=O)(=O)c2ccc3c(c2)c(=O)n(C)c(=O)n3C)c(OC)c1	nt	nt	nt	1.3	nt
COc1cccc(/C=N/n2c(SC)nnc2-c2ccccc2)c1O	68.5*	26.9	5.2	1	6.9
COC(=O)c1ccc(C(NC(=O)OCc2ccccc2)/C(=C/[C@@H](C)C(=O)N(C)Cc2ccccc2)C(F)(F)F)cc1 (stereo partly drawn)	nt	nt	nt	1.2	nt
COc1cc(NC(=O)c2cc3nc(C)cc(C)n3n2)c(OC)cc1Cl	-6.9	58.0*	85.7*	1.1	-42.0
CCOC(=O)C1(Nc2nccs2)Sc2ccccc2NC1=O (stereo not drawn)	82.6*	5.7	33.7	1.2	25.8
Cc1cc(C)n(-c2nnc3n2N=C(c2c[nH]c4ccccc24)CS3)n1	57.1*	30.7	0.7	1.2	5.5
Cc1ccc(-c2noc(CCC(=O)NCCN3CCc4ccccc4C3)n2)cc1	-3.7	-6.1	-20.6	nt	-2.9
CCOc1ccc(C(=O)Nc2ccc(Cl)cn2)cc1Cl	10.3	49.0	86.3*	1.4	-39.4
C[C@H](NC(=O)[C@@H]1C[C@H]1[C@@H](NC(=O)OCc1ccccc1)c1ccccc1)c1ccccc1	nt	nt	nt	1.1	nt
CC1CC1C(=O)OCc1cc(=O)n2cc(Br)ccc2n1 (stereo not drawn)	-1.6	54.9*	32.4	1.3	3.1
Cc1cccnc1NC(=O)Nc1ccc(F)cc1	4.6	98.3*	45.8	1.2	-5.0
SMILES	Jurkat tox 60K	SF-1 act	RORa activator	MT1-MMP txn act	HEK293 NFkB inh
Cc1ccsc1C(=O)Nc1nnc(-c2ccco2)o1	89.2*	4.3	6.0	1	0.6
Cc1ccccc1-c1cc2c(nn1)-c1ccccc1C2=O	nt	nt	nt	1.2	nt
C(=N\c1nccs1)/Nc1nccs1	7.8	1.2	1.2	1.1	20.3
CCCCN(CCCC)C(=O)c1ccccc1NC(=O)CN1C(=O)c2ccccc2C1=O	nt	nt	nt	1.2	nt
CCCCSc1nsc(NC(C)=O)n1	0.5	48.9	55.6*	1.1	-36.3
CC(C)CC(=O)Nc1ccc(-c2cn3ccsc3n2)cc1	6.0	52.3*	51.5*	0.6	-23.0
COc1ccccc1OCC(O)CN1C(=O)NC(C)(C)C1=O (stereo not drawn)	0.7	-1.3	17.7	1.1	0.9
C=CCOC(=O)C1=C(C)NC(=O)NC1c1ccc(OC(=O)c2ccco2)c(OC)c1 (stereo not drawn)	-1.5	11.7	-11.4	1.1	2.2
CCCOC(=O)NC(CC)COC(=O)Nc1cccc(C)c1C (stereo not drawn)	5.3	-3.2	-19.9	1	-1.0
CCC(C)Oc1ccccc1C1CC(=O)NC2=C1C(=O)CCC2 (stereo not drawn)	39.5*	-4.8	-7.3	1.2	8.6
COc1cc(C(Nc2ccccn2)c2ccc3ccc(C)nc3c2O)cc(OC)c1O (stereo not drawn)	70.9*	9.0	0.1	1	24.6
Cc1cc(C(=O)N2CCN(c3cccc(Cl)c3)CC2)c(C)o1	74.8*	-3.5	-5.2	1.1	11.2
COc1ccccc1N1CCN(C(=O)c2sc3nc(-c4ccc(F)cc4)cn3c2C)CC1	13.1	2.2	-1.7	0.9	11.4
O=C(NCC#CC(CCc1ccccc1)OCc1ccccc1)c1ccccc1 (stereo not drawn)	nt	nt	nt	1.1	nt
Nc1cccc(-c2nc3ccc(N)cc3s2)c1	17.9	-61.0	-56.7	0.3	17.7
Cc1c(C(=O)O)[nH]c2c1C(=O)CC(c1ccccc1)C2 (stereo not drawn)	nt	-9.3	-10.7	nt	16.5
COC(=O)c1[nH]c2c(c1C)C(=O)CC(c1cc(OC)ccc1OC)C2 (stereo not drawn)	82.5*	20.7	43.4	1.1	11.1
O=C(c1cc(-c2ccc(Cl)c(Cl)c2)on1)N1CCN(c2ccccc2)CC1	-1.8	10.9	-16.0	1.1	-2.2
C=CCNC(=O)c1cc(-c2ccc(Br)cc2)on1	-9.0	35.7	61.1*	1.7	-31.8
CCc1nnc(NC(=O)c2ccc(S(=O)(=O)N(CC(C)C)CC(C)C)cc2)o1	94.0*	-13.7	-4.0	1	25.2
O=C(c1cc(-c2ccccc2O)on1)N1CCc2ccccc2C1	-6.5	23.1	-13.7	1.1	9.2
CCOc1ccc(NC(=O)c2oc3ccccc3c2NC(=O)C2CC2)cc1	-2.6	-13.5	-22.4	1.2	5.3
CCOC(=O)c1cccc(NS(=O)(=O)c2ccc(NC(C)=O)cc2)c1	nt	nt	nt	1.2	nt
CCCCn1c(SCc2c(C)noc2C)nc2cc(S(N)(=O)=O)ccc21	10.1	-37.4	-16.1	1.9	41.7*
CC1=C(C)CS(=O)N(S(=O)(=O)c2ccc(Cl)cc2)C1 (stereo not drawn)	68.7*	-34.0	-26.3	1.2	-8.7
O=C(NCc1ccc2c(c1)OCO2)c1ccccn1	-2.8	30.4	13.0	1.1	17.4
c1ccc2c(CCNc3ncnc4nc[nH]c34)c[nH]c2c1	87.6*	15.8	47.3	nt	6.6
